From ChEMBL document CHEMBL1255540, “Synthesis and biological evaluation of novel coumarin-based inhibitors of Cdc25 phosphatases” (Bioorg Med Chem Lett, 2010)
Calls of active or inactive are those of the source. The rule behind the calls is not given here.

Key:
[1] = biological target: T1, M-phase inducer phosphatase 1 (Homo sapiens, UniProt P30304); assay: Inhibition of human recombinant GST-tagged CDC25A expressed in bacterial expression system after 2 hrs
T1 sequence (P30304 whole entry): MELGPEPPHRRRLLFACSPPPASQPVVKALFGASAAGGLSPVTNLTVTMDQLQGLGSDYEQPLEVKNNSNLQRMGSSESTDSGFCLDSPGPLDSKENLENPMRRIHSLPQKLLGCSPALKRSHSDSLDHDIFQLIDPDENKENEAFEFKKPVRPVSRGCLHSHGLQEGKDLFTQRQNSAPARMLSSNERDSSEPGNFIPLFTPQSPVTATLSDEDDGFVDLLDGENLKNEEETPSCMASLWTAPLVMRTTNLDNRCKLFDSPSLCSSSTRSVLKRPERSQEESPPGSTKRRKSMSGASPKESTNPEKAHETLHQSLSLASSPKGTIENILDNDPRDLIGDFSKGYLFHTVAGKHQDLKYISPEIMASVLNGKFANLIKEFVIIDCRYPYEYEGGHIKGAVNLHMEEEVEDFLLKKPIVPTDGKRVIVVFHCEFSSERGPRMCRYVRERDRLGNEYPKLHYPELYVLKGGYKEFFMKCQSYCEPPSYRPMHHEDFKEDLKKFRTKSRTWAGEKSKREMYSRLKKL
In short: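 Each concentration tested in three independent microplates, three wells per plate. Median inhibitory concentration derived by generalized Poisson regression.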

[2] = biological target: T2, M-phase inducer phosphatase 3 (Homo sapiens) (UniProt P30307); assay: Inhibition of human recombinant GST-tagged CDC25C expressed in bacterial expression system at 100 uM after 2 hrs
T2 sequence (whole entry): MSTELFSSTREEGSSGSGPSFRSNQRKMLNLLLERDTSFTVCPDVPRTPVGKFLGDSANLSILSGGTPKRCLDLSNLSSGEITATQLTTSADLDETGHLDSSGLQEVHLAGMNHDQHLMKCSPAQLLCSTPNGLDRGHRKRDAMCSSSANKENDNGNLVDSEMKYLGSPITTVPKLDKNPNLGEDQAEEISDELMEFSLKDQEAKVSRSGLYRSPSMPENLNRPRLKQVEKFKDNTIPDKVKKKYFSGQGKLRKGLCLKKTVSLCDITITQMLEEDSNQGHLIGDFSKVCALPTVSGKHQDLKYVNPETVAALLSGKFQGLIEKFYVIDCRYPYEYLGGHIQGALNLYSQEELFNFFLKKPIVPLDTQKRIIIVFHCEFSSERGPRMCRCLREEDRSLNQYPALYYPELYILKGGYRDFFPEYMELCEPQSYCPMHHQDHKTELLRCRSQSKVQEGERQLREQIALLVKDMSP
In short: (§1)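 Full-length GST-Cdc25C, bacterial IPTG expression, GSH-agarose purification. 1 µg enzyme per well. Single-point tests at 100 µM final (reference 10 µM) and IC50 values. Each concentration in three separate microplates, three wells each. IC50 by generalized Poisson regression.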

[3] = biological target: T3, M-phase inducer phosphatase 2 (Homo sapiens) (UniProt P30305); assay: Inhibition of human recombinant GST-tagged CDC25B expressed in bacterial expression system at 100 uM after 2 hrs
T3 sequence (whole entry): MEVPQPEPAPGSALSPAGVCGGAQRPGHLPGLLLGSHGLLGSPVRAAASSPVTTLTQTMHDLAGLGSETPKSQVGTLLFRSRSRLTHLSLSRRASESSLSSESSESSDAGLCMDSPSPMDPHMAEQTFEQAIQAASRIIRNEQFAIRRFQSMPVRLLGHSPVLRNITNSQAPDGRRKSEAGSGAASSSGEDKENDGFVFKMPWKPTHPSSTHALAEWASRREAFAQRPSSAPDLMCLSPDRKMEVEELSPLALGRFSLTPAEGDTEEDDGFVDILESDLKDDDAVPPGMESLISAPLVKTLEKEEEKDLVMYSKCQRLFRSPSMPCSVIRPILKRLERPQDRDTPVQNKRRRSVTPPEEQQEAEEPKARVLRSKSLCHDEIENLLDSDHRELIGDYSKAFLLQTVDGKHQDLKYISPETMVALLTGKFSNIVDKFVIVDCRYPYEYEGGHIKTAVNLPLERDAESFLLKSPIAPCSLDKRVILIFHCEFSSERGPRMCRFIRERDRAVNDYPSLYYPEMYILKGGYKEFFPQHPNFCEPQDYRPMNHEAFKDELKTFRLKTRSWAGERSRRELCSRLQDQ
In short: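 Truncated GST-Cdc25B (active site only) expressed in bacteria by IPTG induction, purified on GSH-agarose. Tested at 100 µM final, reference at 10 µM. Percent inhibition, mean of three independent experiments with SD.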

[4] = biological target: T4, M-phase inducer phosphatase 3 (Homo sapiens, UniProt P30307); assay: Inhibition of human recombinant GST-tagged CDC25C expressed in bacterial expression system after 2 hrs; in short: as §1
T4 sequence (P30307 whole entry): T2 sequence (whole entry)

[5] = biological target: T5, M-phase inducer phosphatase 1 (Homo sapiens) (UniProt P30304); assay: Inhibition of human recombinant GST-tagged CDC25A expressed in bacterial expression system at 100 uM after 2 hrs
T5 sequence (whole entry): T1 sequence (P30304 whole entry)
In short: (§2)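 GST-Cdc25A (full length), made in bacteria by IPTG induction and purified on GSH-agarose. Enzyme at 1 µg/well. Compounds tested at 100 µM final (reference at 10 µM). Reported as % inhibition, mean ± SD of three independent experiments.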

[6] = biological target: T5, M-phase inducer phosphatase 1 (Homo sapiens); assay: Irreversible inhibition of human recombinant GST-tagged CDC25A expressed in bacterial expression system at 100 uM pretreated for up to 90 mins measured after 100 fold dilution
In short: (§3)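 Reversibility test. GST-Cdc25A was pre-incubated with compound at 100 µM (reference at 10 µM, DMSO control) for 0–90 min. The mixture was then diluted 100-fold to 1 µM (reference 0.1 µM). Activity was measured by adding OMFP to wells holding 900 ng enzyme. Representative of three independent experiments (M ± SD).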

[7] = biological target: T5, M-phase inducer phosphatase 1 (Homo sapiens); assay: Inhibition of human recombinant GST-tagged CDC25A expressed in bacterial expression system assessed as residual activity at 100 uM pretreated for 90 mins; in short: as §3
[8] = biological target: T5, M-phase inducer phosphatase 1 (Homo sapiens); assay: Inhibition of human recombinant GST-tagged CDC25A expressed in bacterial expression system; settings: TDE = time-dependent effect; in short: as §2

Row | IC50 [1] [µM] | inhibition [2] [%] | inhibition [3] [%] | IC50 [4] [µM] | inhibition [5] [%] | Activity [6] | Activity [7] [%] | inhibition [8] | SMILES
1 | 78 | 69 | 6.5 | 67 | 61.5 | – | – | – | COc1ccc2c(/C=C/C(=O)c3ccc(OC)c(OC)c3)cc(=O)oc2c1
2 | – | – | – | – | 22 | – | – | – | Cc1c(-c2ccc(O)cc2)c(=O)oc2cc(O)ccc12
3 | – | 17.9 | – | – | 20.5 | – | – | – | COc1ccc(-c2c(C)c3ccc(OC)cc3oc2=O)cc1
4 | – | 21.2 | 16.1 | – | – | – | – | – | COc1ccc2c(CSCC(=O)c3ccccc3)cc(=O)oc2c1
5 | – | 15.6 | 8.5 | – | 27.5 | – | – | – | Cc1c(/C=C/c2ccc(O)cc2)c(=O)oc2cc(O)ccc12
6 | 70 | 64.8 | 21.3 | 47 | 66.4 | – | – | – | COc1ccc(C(=O)/C=C/c2cc(=O)oc3cc(OC)ccc23)cc1
7 | – | 48.4 | – | – | 45.3 | – | – | – | COc1ccc(/C=C/c2c(C)c3ccc(OC)cc3oc2=O)cc1
8 | 27 | 79.3 | 35 | 49 | 94.2 | Active | 35 | tde | COc1ccc2c(/C=C/C(=O)c3ccccc3)cc(=O)oc2c1

The remaining lines, values behind:

Row | SMILES | IC50 [1] [µM] | inhibition [2] [%] | inhibition [3] [%] | IC50 [4] [µM] | inhibition [5] [%] | Activity [6] | Activity [7] [%] | inhibition [8]
9 | O=C(/C=C/c1cc(=O)oc2cc(O)ccc12)c1ccc(O)cc1 | 96 | 23.9 | 9.2 | > 150 | 55 | – | – | –
10 | COc1ccc(C(=O)CSCc2cc(=O)oc3cc(OC)ccc23)cc1 | – | 27.9 | – | – | 26.7 | – | – | –
11 | COc1ccc2c(C(=O)/C=C/c3ccccc3)cc(=O)oc2c1 | – | 31.3 | – | – | 45 | – | – | –
12 | COc1ccc(/C=C/C(=O)c2cc(=O)oc3cc(OC)ccc23)cc1 | – | 4.8 | – | – | – | – | – | –
13 | O=C(/C=C/c1cc(=O)oc2cc(O)ccc12)c1ccccc1 | 28 | 94.2 | 23.2 | 26 | 94.3 | – | – | –
14 | O=C(/C=C/c1cc(=O)oc2cc(O)ccc12)c1ccc(O)c(O)c1 | 62 | 43.7 | – | 72 | 68.7 | – | – | –
15 | COc1ccc2c(CSCC(=O)c3ccc(OC)c(OC)c3)cc(=O)oc2c1 | – | 26.2 | – | – | 39.8 | – | – | –
16 | COc1ccc2c(C(=O)/C=C/c3ccc(OC)c(OC)c3)cc(=O)oc2c1 | – | – | 9.1 | – | 7.4 | – | – | –
